From ChEMBL document CHEMBL1811825, “Synthesis and antiviral evaluation of 9-(S)-[3-alkoxy-2-(phosphonomethoxy)propyl]nucleoside alkoxyalkyl esters: inhibitors of hepatitis C virus and HIV-1 replication” (Bioorg Med Chem, 2011)

Experiments:
Cowpox virus = assay: Antiviral activity against Cowpox virus infected in human HFF cells after 3 days by Plaque reduction assay; assay type: functional, organism-based; conditions: 72 h
Hepatitis C virus [1] = assay: Antiviral activity against Hepatitis C virus genotype 1b infected in human Huh-7.5.1 cells after 48 to 72 hrs by luciferase reporter assay; assay type: functional, organism-based, Hepacivirus hominis
Hepatitis C virus [2] = assay: Antiviral activity against HCV JFH-1 infected in human Huh-7.5.1 cells after 48 to 72 hrs by luciferase reporter assay; assay type: functional, organism-based, Hepacivirus hominis; conditions: JFH-1, Huh-7.5.1
Human betaherpesvirus 5 = assay: Antiviral activity against Human cytomegalovirus infected in human HFF cells after 8 days by Plaque reduction assay; assay type: functional, organism-based; conditions: Human betaherpesvirus 5, HFF, 192 h
[3] = system: Human immunodeficiency virus 1; assay: Antiviral activity against HIV-1 LAI infected in human MT2 cells assessed as p24 antigen production after 4 days by ELISA; assay type: functional, organism-based; conditions: Human immunodeficiency virus 1, LAI, MT2, 96 h
How it was run: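 MT-2 cells in RPMI 1640 with 10% FBS, 10 mM HEPES, penicillin/streptomycin, inoculated with HIV-1 LAI at MOI 0.001 TCID50/cell; threefold serial drug dilutions, three wells each.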

[4] = Cytotoxicity against human Huh7.5.1 cells by fluorescent cell viability assay; assay type: cell-based, Huh-7
Human alphaherpesvirus 1 = assay: Antiviral activity against Human herpesvirus 1 infected in human HFF cells after 3 days by Plaque reduction assay; assay type: functional, organism-based; conditions: Human alphaherpesvirus 1, HFF, 72 h
Vaccinia virus = assay: Antiviral activity against Vaccinia virus infected in human HFF cells after 3 days by Plaque reduction assay; assay type: functional, organism-based; conditions: Orthopoxvirus vaccinia, 72 h
MT2 = assay: Cytotoxicity against human MT2 cells after 72 hrs by propidium iodide staining-based flow cytometry; assay type: cell-based; conditions: mt2, 72 h
[5] = Selectivity index, ratio of CC50 for human Huh7.5.1 cells to EC50 for HCV JFH-1 in human Huh-7.5.1 cells; assay type: functional, Huh-7
[6] = Selectivity index, ratio of CC50 for human MT2 cells to EC50 for HIV-1 LAI infected in human MT2 cells; assay type: toxicity, cell-based; conditions: read-out: Ratio CC50/EC50
[7] = Selectivity index, ratio of CC50 for human Huh7.5.1 cells to EC50 for HCV genotype1b in human Huh-7.5.1 cells; assay type: functional, Huh-7

SMILES | EC50 (Cowpox virus) [µM] | EC50 (Hepatitis C virus [1]) [µM] | EC50 (Hepatitis C virus [2]) [µM] | EC50 (Human betaherpesvirus 5) [µM] | EC50 [3] [nM] | CC50 ([4]; Huh7.5.1 cells) [µM] | EC50 (Human alphaherpesvirus 1) [µM] | EC50 (Vaccinia virus) [µM] | CC50 (MT2) [µM] | CC50 ([4]; huh-7) [µM] | Ratio CC50/EC50 [5] | selectivity ratio [6] | Ratio CC50/EC50 [7]
CCCCCCCCCCCCCCCCCCOCCOP(=O)(O)CO[C@H](COC)Cn1cnc2c(N)ncnc21 | > 20 | 1.43 | 2.38 | 1.55 | 30 | > 150 | 45.7 | 18.3 |  |  |  |  | 
CCCCCCCCCCCCCCCCCCOCCOP(=O)(O)CO[C@@H](COC)Cn1cnc2c(N)ncnc21 |  | 4.65 | 5.33 |  | 4800 | > 150 |  |  |  |  |  |  | 
CCCCCCCCCCCCCCCCOCCCOP(=O)(O)CO[C@H](COC)Cn1cnc2c(N)ncnc21 |  | 2.36 | 4.64 |  | 200 | > 150 |  |  | 32 |  |  |  | 
CCCCCCCCCCCCCCCCCCOCCOP(=O)(O)CO[C@H](COC)Cn1cnc2c(N)nc(N)nc21 |  | 20.1 | 21.4 |  | 230 |  |  |  | 18 | 99 |  |  | 
CCCCCCCCCCCCCCCCCCOCCOP(=O)(O)CO[C@@H](COC)Cn1cnc2c(N)nc(N)nc21 |  | 25.6 | 25.8 |  | 40 | > 150 |  |  | 19.7 |  |  |  | 
CCCCCCCCCCCCCCCCOCCCOP(=O)(O)CO[C@H](COC)Cn1cnc2c(N)nc(N)nc21 |  | 21.3 | 23.6 |  | 4600 |  |  |  | 22.7 | 91.5 |  |  | 
CCCCCCCCCCCCCCCCCCOCCOP(=O)([O-])CO[C@H](COC)Cn1cnc2c(=O)[nH]c(N)nc21.[Na+] |  | 8.26 | 10.7 |  | 200 | > 150 |  |  | 25 |  | >14 | 125 | >18.2
CCCCCCCCCCCCCCCCCCOCCOP(=O)([O-])CO[C@@H](COC)Cn1cnc2c(=O)[nH]c(N)nc21.[Na+] |  | 12.6 | 12.4 |  | < 0.01 | > 150 |  |  | 44 |  | >12.1 | > 4.4e+06 | >11.9
CCCCCCCCCCCCCCCCOCCCOP(=O)(O)CO[C@H](COC)Cn1cnc2c(=O)[nH]c(N)nc21 |  | 22 | 24.8 |  | 2030 | > 150 |  |  | 29.3 |  |  |  | 
CCCCCCCCCCCCCCCCCCOCCOP(=O)(O)CO[C@H](COC)Cn1ccc(N)nc1=O |  | > 150 | > 150 |  | 12700 | > 150 |  |  | 60.7 |  |  | 4.8 | 
CCCCCCCCCCCCCCCCOCCCOP(=O)(O)CO[C@H](COC)Cn1cnc2c(OC)ncnc21 |  | 8.9 | 12.5 |  | > 10000 | > 150 |  |  | 22 |  |  |  | 
CCCCCCCCCCCCCCCCOCCCOP(=O)(O)CO[C@H](COC)Cn1cnc2c(OC)nc(N)nc21 |  | 18.1 | 17.4 |  | > 10000 | > 150 |  |  | 34.3 |  |  |  | 
CCCCCCCCCCCCCCCCCCOCCOP(=O)(O)CO[C@H](CO)Cn1cnc2c(N)ncnc21 |  | 1.55 | 1.65 |  | 0.1 |  | < 0.0001 |  | 0.033 | 35.6 |  |  | 
CCCCCCCCCCCCCCCCOCCCOP(=O)(O)COC(COCC)Cn1cnc2c(N)ncnc21 (racemic) |  | 7.59 | 8.87 |  | > 10000 |  |  |  | 23.6 | 99 |  |  | 
CCCCCCCCCCCCCCCCOCCCOP(=O)(O)COC(COC(C)C)Cn1cnc2c(N)ncnc21 (racemic) |  | 51.2 | 98.8 |  | > 10000 |  |  |  | 30.3 | 100 |  |  | 
CCCCCCCCCCCCCCCCOCCCOP(=O)([O-])COC(COCC)Cn1cnc2c(N)nc(N)nc21.[Na+] (racemic) |  | 18.2 | 19.5 |  | > 10000 | > 150 |  |  | 30.7 |  | >7.69 |  | >8.2
CCCCCCCCCCCCCCCCOCCCOP(=O)([O-])COC(COCC)Cn1cnc2c(=O)[nH]c(N)nc21.[Na+] (racemic) |  | 25.5 | 13.2 |  | > 10000 | > 150 |  |  | 14.9 |  | >11.4 |  | >5.88
